These results are taken from the M2OR odorant receptor database.

Common to all, as to details: stereoisomer not certain
Test [1] addresses OR2H1 (Homo sapiens) (UniProt Q9GZK4). In a few lines: (§1)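 Transient luciferase assays in mammalian cell lines were common, though methods varied by source. The values come from published papers and their supplementary material, with extra details from the original authors when needed. Responsive refers to a measured signal the original authors judged statistically different from baseline, and non-responsive (inactive) to the remainder.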

Test [2] has as its system OR2H2. In a few lines:
as §1

In test [3] the target is OR2J1 (Homo sapiens) (UniProt Q9GZK6). Summed up: as §1
Chain of OR2J1 (Homo sapiens) (Q9GZK6 whole entry): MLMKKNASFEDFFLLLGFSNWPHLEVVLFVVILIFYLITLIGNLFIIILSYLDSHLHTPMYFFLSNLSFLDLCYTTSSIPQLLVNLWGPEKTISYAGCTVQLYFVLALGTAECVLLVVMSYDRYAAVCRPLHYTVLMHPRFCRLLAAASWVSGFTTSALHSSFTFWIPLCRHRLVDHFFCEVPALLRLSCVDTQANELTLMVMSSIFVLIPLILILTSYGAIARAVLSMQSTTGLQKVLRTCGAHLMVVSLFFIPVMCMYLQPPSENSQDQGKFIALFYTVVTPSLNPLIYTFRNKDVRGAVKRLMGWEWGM
In test [4] the test system is OR2J1 L14I V182A. Summed up: as §1
Test [5] deals with OR2J2. Summed up: as §1
Target sequence in this assay (as listed by the source): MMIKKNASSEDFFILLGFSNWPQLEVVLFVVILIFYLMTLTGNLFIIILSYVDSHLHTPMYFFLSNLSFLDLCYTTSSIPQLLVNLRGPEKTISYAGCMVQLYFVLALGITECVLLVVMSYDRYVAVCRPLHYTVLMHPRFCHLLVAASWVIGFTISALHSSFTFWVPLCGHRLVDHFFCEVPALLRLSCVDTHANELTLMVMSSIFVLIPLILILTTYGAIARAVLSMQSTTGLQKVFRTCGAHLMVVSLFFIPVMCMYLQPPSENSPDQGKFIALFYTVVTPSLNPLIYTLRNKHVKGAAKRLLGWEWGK
The subject of test [6] is OR2J2. Summed up: as §1
The source holds these as a separate data set.
Target sequence in this assay (as listed by the source): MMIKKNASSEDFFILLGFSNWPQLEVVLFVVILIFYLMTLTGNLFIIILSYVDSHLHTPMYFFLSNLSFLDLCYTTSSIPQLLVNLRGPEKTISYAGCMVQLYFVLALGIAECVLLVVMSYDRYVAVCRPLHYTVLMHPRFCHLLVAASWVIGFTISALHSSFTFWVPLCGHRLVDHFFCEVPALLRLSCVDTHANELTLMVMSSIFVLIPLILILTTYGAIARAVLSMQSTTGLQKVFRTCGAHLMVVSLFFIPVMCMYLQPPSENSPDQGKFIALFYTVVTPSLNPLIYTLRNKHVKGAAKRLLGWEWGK

The test system of test [7] is OR2J3. In a few lines:
as §1
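Also: active if original authors judged signal statistically different from baseline.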

Chain of OR2H1 (Homo sapiens) (Q9GZK4 whole entry): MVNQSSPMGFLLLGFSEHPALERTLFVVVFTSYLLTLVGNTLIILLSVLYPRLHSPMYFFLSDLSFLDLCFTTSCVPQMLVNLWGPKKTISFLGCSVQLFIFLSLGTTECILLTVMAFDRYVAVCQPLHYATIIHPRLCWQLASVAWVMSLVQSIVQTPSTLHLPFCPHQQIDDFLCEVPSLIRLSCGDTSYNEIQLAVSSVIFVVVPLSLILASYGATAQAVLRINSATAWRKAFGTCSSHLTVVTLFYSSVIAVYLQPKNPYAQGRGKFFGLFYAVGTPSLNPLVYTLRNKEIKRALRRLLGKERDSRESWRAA
Chain of OR2H2 (as listed by the source): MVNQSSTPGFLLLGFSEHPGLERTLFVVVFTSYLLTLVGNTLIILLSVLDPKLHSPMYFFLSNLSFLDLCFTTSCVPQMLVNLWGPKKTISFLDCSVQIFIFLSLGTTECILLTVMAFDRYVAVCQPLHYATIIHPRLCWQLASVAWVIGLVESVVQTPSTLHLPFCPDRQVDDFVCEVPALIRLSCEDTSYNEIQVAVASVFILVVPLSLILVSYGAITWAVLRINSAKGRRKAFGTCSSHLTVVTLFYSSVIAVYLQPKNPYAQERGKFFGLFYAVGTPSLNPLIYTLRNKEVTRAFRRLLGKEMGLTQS
Chain of OR2J3 (as listed by the source): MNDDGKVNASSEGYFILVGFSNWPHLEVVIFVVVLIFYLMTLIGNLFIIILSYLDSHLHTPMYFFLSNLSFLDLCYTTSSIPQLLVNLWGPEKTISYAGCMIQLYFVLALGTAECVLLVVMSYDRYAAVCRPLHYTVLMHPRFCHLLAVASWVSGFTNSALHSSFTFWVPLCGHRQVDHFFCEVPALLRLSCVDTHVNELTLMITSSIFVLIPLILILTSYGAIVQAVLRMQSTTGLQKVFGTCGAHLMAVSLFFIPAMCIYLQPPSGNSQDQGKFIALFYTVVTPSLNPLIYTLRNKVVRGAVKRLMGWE

Take `C=CCOC(=O)Cc1ccccc1`: the “odorant receptor agonist call” value in test [1], in test [2], in test [3], in test [4] and in test [5] was “inactive” each time.
In the case of `Cc1c([N+](=O)[O-])c(C)c([N+](=O)[O-])c(C(C)(C)C)c1[N+](=O)[O-]`, the “odorant receptor agonist call” value in test [1] and in test [3] was “inactive” each time.
As for `CCCCOC(=O)c1ccccc1N`, the “odorant receptor agonist call” value in test [6] and in test [5] was “active” each time.
For the compound `O=CC=Cc1ccccc1`, the “odorant receptor agonist call” value in test [7] was “active”.
